Reference: ChEMBL document CHEMBL1130239, “Synthesis and evaluation of (S)-4-(3-(2'-[11C]isopropylamino)-2-hydroxypropoxy) -2H-benzimidazol -2-one ((S)-[11C]CGP 12388) and (S)-4-(3-((1'-[18F]-fluoroisopropyl)amino)-2-hydroxypropoxy) -2H- benzimidazol-2-one ((S)-[18F]fluoro-CGP 12388) for visualization of beta-adrenoceptors with positron …” (J Med Chem, 1997)

Experiments:
Rattus norvegicus [1] = species on record: Rattus norvegicus; test: Biodistribution of [18]Fluoro-CGP 12388 (10 minutes post injection) in plasma of male wistar rats; assay type: ADME, organism-based; conditions: in vivo
Method in brief: (§1)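 Pentobarbital-anesthetized (60 mg/kg ip) male Wistar rats (200 ± 20 g) received iv saline (n = 4) or 500 μg (±)-propranolol (n = 4) <1 min before 2 MBq (30 pmol) tracer in 0.3 mL. They were killed by heart extirpation at 10 or 60 min. Plasma came from blood centrifuged 3 min at 1000g. Tissue counts are expressed as DAR, mean ± SD.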

Rattus norvegicus [2] = species on record: Rattus norvegicus; test: Biodistribution of [18]Fluoro-CGP 12388 (10 minutes post injection) in heart of male wistar rats; assay type: ADME, organism-based; conditions: in vivo; method in brief: as §1
Rattus norvegicus [3] = species on record: Rattus norvegicus; test: Biodistribution of [18]Fluoro-CGP 12388 (60 minutes post injection) in plasma of male wistar rats; assay type: ADME, organism-based; conditions: in vivo, 1 h
Method in brief: (§2)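 Male Wistar rats (200 ± 20 g) under ip pentobarbital (60 mg/kg). Saline given iv <1 min before tracer (controls, n = 4). Tracer (2 MBq, 30 pmol) injected iv in 0.3 mL. Rats killed by heart extirpation at 60 min and tissues dissected; plasma taken by centrifugation (3 min, 1000g). Uptake given as DAR, (cpm/g tissue)/(injected cpm/body weight g), mean ± SD.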

Rattus norvegicus [4] = species on record: Rattus norvegicus; test: Biodistribution of [18]Fluoro-CGP 12388 (60 minutes post injection) in spleen of male wistar rats; assay type: ADME, organism-based; conditions: in vivo, 1 h; method in brief: as §2
Rattus norvegicus [5] = species on record: Rattus norvegicus; test: Biodistribution of [18]Fluoro-CGP 12388 (10 minutes post injection) in liver of male wistar rats; assay type: ADME, organism-based; conditions: in vivo; method in brief: as §1
Rattus norvegicus [6] = species on record: Rattus norvegicus; test: Biodistribution of {18]Fluoro-CGP 12388 (60 minutes post injection) in liver of male wistar rats; assay type: ADME, organism-based; conditions: in vivo, 1 h; method in brief: as §2
Rattus norvegicus [7] = species on record: Rattus norvegicus; test: Biodistribution of [18]Fluoro-CGP 12388 (10 minutes post injection) in trachea of male wistar rats; assay type: ADME, organism-based; conditions: in vivo; method in brief: as §1
Rattus norvegicus [8] = species on record: Rattus norvegicus; test: Biodistribution of [18]Fluoro-CGP 12388 (60 minutes post injection) in red blood cells of male wistar rats; assay type: ADME, organism-based; conditions: in vivo, 1 h; method in brief: as §2
Rattus norvegicus [9] = species on record: Rattus norvegicus; test: Biodistribution of [18]Fluoro-CGP 12388 (60 minutes post injection) in cortex of male wistar rats; assay type: ADME, organism-based; conditions: in vivo, 1 h; method in brief: as §1
Rattus norvegicus [10] = species on record: Rattus norvegicus; test: Biodistribution of [18]Fluoro-CGP 12388 (10 minutes post injection) in bone of male wistar rats; assay type: ADME, organism-based, Bone element; conditions: in vivo; method in brief: as §1
Rattus norvegicus [11] = species on record: Rattus norvegicus; test: Biodistribution of [18]Fluoro-CGP 12388 (10 minutes post injection) in cortex of male wistar rats; assay type: ADME, organism-based; conditions: in vivo; method in brief: as §1
Rattus norvegicus [12] = species on record: Rattus norvegicus; test: Biodistribution of [18]Fluoro-CGP 12388 (60 minutes post injection) in fat of male wistar rats; assay type: ADME, organism-based, Adipose tissue; conditions: in vivo, 1 h; method in brief: as §1
Rattus norvegicus [13] = species on record: Rattus norvegicus; test: Biodistribution of [18]Fluoro-CGP 12388 (10 minutes post injection) in red blood cells of male wistar rats; assay type: ADME, organism-based; conditions: in vivo; method in brief: as §1
Rattus norvegicus [14] = species on record: Rattus norvegicus; test: Biodistribution of [18]Fluoro-CGP 12388 (60 minutes post injection) in kidney of male wistar rats; assay type: ADME, organism-based; conditions: in vivo, 1 h; method in brief: as §1
[15] = Partition coefficient (logP); assay type: physicochemical; conditions: octanol/water
Method in brief: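 50-100 μCi of tracer in 0.1 M phosphate buffer pH 7.4 (5 mL) plus n-octanol (5 mL). Shaken vigorously for 30 min at 37 °C, five mixtures. 100 μL of each layer gamma-counted. log P from the octanol/water count ratio, n = 5. A calculated value was also obtained with Pallas 1.2.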

Rattus norvegicus [16] = species on record: Rattus norvegicus; test: Biodistribution of [18]Fluoro-CGP 12388 (60 minutes post injection) in bone of male wistar rats; assay type: ADME, organism-based, Bone element; conditions: in vivo, 1 h; method in brief: as §1
Rattus norvegicus [17] = species on record: Rattus norvegicus; test: Biodistribution of [18]Fluoro-CGP 12388 (10 minutes post injection) in kidney of male wistar rats; assay type: ADME, organism-based; conditions: in vivo; method in brief: as §1
Rattus norvegicus [18] = species on record: Rattus norvegicus; test: Biodistribution of [18]Fluoro-CGP 12388 (10 minutes post injection) in cerebellum of male wistar rats; assay type: ADME, organism-based; conditions: in vivo; method in brief: as §1
Rattus norvegicus [19] = species on record: Rattus norvegicus; test: Biodistribution of [18]Fluoro-CGP 12388 (10 minutes post injection) in fat of male wistar rats; assay type: ADME, organism-based, Adipose tissue; conditions: in vivo; method in brief: as §1
Rattus norvegicus [20] = species on record: Rattus norvegicus; test: Biodistribution of [18]Fluoro-CGP 12388 (60 minutes post injection) in trachea of male wistar rats; assay type: ADME, organism-based; conditions: in vivo, 1 h; method in brief: as §2
Rattus norvegicus [21] = species on record: Rattus norvegicus; test: Biodistribution of [18]Fluoro-CGP 12388 (60 minutes post injection) in muscle of male wistar rats; assay type: ADME, organism-based, Muscle tissue; conditions: in vivo, 1 h; method in brief: as §2
Rattus norvegicus [22] = species on record: Rattus norvegicus; test: Biodistribution of [18]Fluoro-CGP 12388 (10 minutes post injection) in lung of male wistar rats; assay type: ADME, organism-based; conditions: in vivo; method in brief: as §1
Rattus norvegicus [23] = species on record: Rattus norvegicus; test: Biodistribution of [18]Fluoro-CGP 12388 (10 minutes post injection) in intestine of male wistar rats; assay type: ADME, organism-based; conditions: in vivo; method in brief: as §1
Rattus norvegicus [24] = species on record: Rattus norvegicus; test: Biodistribution of [18]Fluoro-CGP 12388 (60 minutes post injection) in intestine of male wistar rats; assay type: ADME, organism-based; conditions: in vivo, 1 h; method in brief: as §1
Rattus norvegicus [25] = species on record: Rattus norvegicus; test: Biodistribution of [18]Fluoro-CGP 12388 (10 minutes post injection) in muscle of male wistar rats; assay type: ADME, organism-based, Muscle tissue; conditions: in vivo; method in brief: as §1
Rattus norvegicus [26] = species on record: Rattus norvegicus; test: Biodistribution of [18]Fluoro-CGP 12388 (60 minutes post injection) in lung of male wistar rats; assay type: ADME, organism-based; conditions: in vivo, 1 h; method in brief: as §1
Rattus norvegicus [27] = species on record: Rattus norvegicus; test: Biodistribution of [18]Fluoro-CGP 12388 (60 minutes post injection) in cerebellum of male wistar rats; assay type: ADME, organism-based; conditions: in vivo, 1 h; method in brief: as §1
Rattus norvegicus [28] = species on record: Rattus norvegicus; test: Biodistribution of [18]Fluoro-CGP 12388 (60 minutes post injection) in heart of male wistar rats; assay type: ADME, organism-based; conditions: in vivo, 1 h; method in brief: as §1
Rattus norvegicus [29] = species on record: Rattus norvegicus; test: Biodistribution of [18]Fluoro-CGP 12388 (10 minutes post injection) in spleen of male wistar rats; assay type: ADME, organism-based; conditions: in vivo; method in brief: as §1

Question: Which DAR (Rattus norvegicus [1]) does the source give for `CC(C[18F])NC[C@H](O)COc1cccc2[nH]c(O)nc12` (some centres undefined) here?
Answer: 0.51

Question: What about the DAR (Rattus norvegicus [2]) of the same compound?
Answer: 1.09

Question: What about the DAR (Rattus norvegicus [3]) of the same compound?
Answer: 0.35

Question: What about the DAR (Rattus norvegicus [4]) of the same compound?
Answer: 0.41

Question: What about the DAR (Rattus norvegicus [5]) of the same compound?
Answer: 1.62

Question: And the DAR (Rattus norvegicus [6])?
Answer: 0.64

Question: What about the DAR (Rattus norvegicus [7]) of the same compound?
Answer: 0.7

Question: And the DAR (Rattus norvegicus [8])?
Answer: 0.39

Question: What about the DAR (Rattus norvegicus [9]) of the same compound?
Answer: 0.12

Question: What about the DAR (Rattus norvegicus [10]) of the same compound?
Answer: 0.39

Question: What about the DAR (Rattus norvegicus [11]) of the same compound?
Answer: 0.13

Question: What about the DAR (Rattus norvegicus [12]) of the same compound?
Answer: 0.07

Question: What about the DAR (Rattus norvegicus [13]) of the same compound?
Answer: 0.57

Question: What about the DAR (Rattus norvegicus [14]) of the same compound?
Answer: 0.91

Question: And the logP [15]?
Answer: 0.44

Question: And the DAR (Rattus norvegicus [16])?
Answer: 0.41

Question: What about the DAR (Rattus norvegicus [17]) of the same compound?
Answer: 7.93

Question: What about the DAR (Rattus norvegicus [18]) of the same compound?
Answer: 0.17

Question: And the DAR (Rattus norvegicus [19])?
Answer: 0.53

Question: And the DAR (Rattus norvegicus [20])?
Answer: 0.37

Question: What about the DAR (Rattus norvegicus [21]) of the same compound?
Answer: 0.3

Question: What about the DAR (Rattus norvegicus [22]) of the same compound?
Answer: 1.37

Question: What about the DAR (Rattus norvegicus [23]) of the same compound?
Answer: 1.52

Question: What about the DAR (Rattus norvegicus [24]) of the same compound?
Answer: 0.87

Question: What about the DAR (Rattus norvegicus [25]) of the same compound?
Answer: 0.42

Question: And the DAR (Rattus norvegicus [26])?
Answer: 0.59

Question: What about the DAR (Rattus norvegicus [27]) of the same compound?
Answer: 0.12

Question: What about the DAR (Rattus norvegicus [28]) of the same compound?
Answer: 0.46

Question: And the DAR (Rattus norvegicus [29])?
Answer: 1.17
